Active and inactive are the calls of the source. The rule behind the calls is not given here.
Experiments:
[1] = molecular target: T1, Ectonucleoside triphosphate diphosphohydrolase 8 (Homo sapiens) (UniProt Q5MY95); test: Activity of human NTPDase 8 expressed in human 293T cells assessed as drug hydrolysis at 100 uM after 20 mins relative to ATP; format: cell-based; design: scale not given: the % may be the effect or the level left
T1 sequence (whole entry): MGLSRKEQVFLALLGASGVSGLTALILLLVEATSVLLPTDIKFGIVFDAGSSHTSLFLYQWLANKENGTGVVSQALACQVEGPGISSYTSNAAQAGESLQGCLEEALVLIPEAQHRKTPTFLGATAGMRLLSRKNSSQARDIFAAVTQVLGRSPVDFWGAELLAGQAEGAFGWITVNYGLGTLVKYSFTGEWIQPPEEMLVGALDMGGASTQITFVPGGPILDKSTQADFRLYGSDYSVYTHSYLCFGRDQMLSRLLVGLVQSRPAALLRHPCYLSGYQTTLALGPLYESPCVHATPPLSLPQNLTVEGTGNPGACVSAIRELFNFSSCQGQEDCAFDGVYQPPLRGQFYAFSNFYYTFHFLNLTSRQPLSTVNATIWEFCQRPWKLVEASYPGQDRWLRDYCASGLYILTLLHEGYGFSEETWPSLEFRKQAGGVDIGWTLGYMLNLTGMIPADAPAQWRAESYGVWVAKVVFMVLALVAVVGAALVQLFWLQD
Outline: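 Human NTPDase1, 2, 3 or 8 in crude extracts of transfected 293T cells, pre-incubated 3 min at 37 °C in Tris-Ringer buffer pH 7.4. […] Untransfected-cell extract activity subtracted.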

[2] = molecular target: T2, Ectonucleotide pyrophosphatase/phosphodiesterase family member 3 (Homo sapiens) (UniProt O14638); test: Activity of human NPP3 expressed in human 293T cells assessed as drug hydrolysis at 100 uM after 20 mins by reverse-phase HPLC relative to p-nitrophenyl-thymidine-5-monophosphate; format: cell-based; design: scale not given: the % may be the effect or the level left
T2 sequence (whole entry): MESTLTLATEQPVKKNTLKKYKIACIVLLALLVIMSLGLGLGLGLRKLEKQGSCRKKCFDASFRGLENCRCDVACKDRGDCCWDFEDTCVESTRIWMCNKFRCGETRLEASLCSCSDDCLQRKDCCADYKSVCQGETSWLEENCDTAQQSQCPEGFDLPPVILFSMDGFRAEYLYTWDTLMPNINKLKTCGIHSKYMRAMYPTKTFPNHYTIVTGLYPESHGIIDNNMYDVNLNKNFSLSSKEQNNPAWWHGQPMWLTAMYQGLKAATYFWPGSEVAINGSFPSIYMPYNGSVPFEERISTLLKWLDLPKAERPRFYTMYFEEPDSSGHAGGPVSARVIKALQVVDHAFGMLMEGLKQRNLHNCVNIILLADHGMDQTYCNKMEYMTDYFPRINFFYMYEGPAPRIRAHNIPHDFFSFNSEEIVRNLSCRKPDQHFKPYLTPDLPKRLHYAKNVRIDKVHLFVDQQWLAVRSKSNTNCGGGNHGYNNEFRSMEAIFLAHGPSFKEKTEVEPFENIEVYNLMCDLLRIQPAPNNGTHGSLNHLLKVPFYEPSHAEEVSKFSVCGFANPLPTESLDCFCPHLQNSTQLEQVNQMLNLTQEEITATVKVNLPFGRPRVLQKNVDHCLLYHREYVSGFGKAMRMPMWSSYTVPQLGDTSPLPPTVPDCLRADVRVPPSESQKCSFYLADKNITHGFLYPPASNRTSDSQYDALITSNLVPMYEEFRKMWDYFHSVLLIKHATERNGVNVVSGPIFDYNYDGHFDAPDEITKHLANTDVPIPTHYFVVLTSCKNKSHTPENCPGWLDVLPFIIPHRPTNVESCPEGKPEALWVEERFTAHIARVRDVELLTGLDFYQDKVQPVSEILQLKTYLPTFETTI
Outline: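 Crude extract of 293T cells transfected with human NPP1 or NPP3, pre-incubated 3 min at 37 °C in 1 mM CaCl2, 140 mM NaCl, 5 mM KCl, 50 mM Tris pH 8.5. Substrate at 100 µM final for 20 min, stopped in ice-cold perchloric acid and neutralized with KOH. Loss of analogue quantified by reverse-phase HPLC with ion-pair phosphate mobile phase pH 7.0. pnp-TMP (p-nitrophenol at 410 nm) served as the 100% reference.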

[3] = molecular target: T1, Ectonucleoside triphosphate diphosphohydrolase 8 (Homo sapiens); test: Inhibition of human NTPDase 8 expressed in human 293T cells; format: cell-based
[4] = molecular target: T3, Ectonucleotide pyrophosphatase/phosphodiesterase family member 1 (Homo sapiens) (UniProt P22413); test: Inhibition of human NPP1 expressed in human 293T cells; format: cell-based
T3 sequence (whole entry): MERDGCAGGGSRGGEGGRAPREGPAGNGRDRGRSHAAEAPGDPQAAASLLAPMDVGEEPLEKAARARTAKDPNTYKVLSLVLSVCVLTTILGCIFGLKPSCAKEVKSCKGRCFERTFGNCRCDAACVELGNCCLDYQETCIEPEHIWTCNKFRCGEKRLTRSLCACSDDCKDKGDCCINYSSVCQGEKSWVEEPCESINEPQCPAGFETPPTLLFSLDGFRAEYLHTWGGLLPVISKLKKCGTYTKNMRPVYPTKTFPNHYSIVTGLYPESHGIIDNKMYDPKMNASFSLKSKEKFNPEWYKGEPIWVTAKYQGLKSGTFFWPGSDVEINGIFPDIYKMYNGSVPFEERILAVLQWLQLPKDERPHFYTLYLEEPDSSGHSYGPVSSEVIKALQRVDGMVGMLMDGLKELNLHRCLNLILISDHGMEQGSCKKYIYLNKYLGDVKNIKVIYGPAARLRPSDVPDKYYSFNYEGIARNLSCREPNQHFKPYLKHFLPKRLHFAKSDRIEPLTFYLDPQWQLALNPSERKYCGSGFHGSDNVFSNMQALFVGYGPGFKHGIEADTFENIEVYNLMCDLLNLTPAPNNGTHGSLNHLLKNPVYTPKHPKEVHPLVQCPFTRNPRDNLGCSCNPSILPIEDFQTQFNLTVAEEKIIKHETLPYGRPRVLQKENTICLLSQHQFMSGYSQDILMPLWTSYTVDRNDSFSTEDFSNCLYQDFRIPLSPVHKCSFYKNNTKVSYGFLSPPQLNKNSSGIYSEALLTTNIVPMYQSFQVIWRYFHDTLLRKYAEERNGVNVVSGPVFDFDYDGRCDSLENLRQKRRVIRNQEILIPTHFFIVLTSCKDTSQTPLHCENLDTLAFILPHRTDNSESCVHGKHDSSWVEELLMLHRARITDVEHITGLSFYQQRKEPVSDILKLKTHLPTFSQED

[5] = molecular target: P2Y purinoceptor 1 (Meleagris gallopavo) (UniProt P49652); test: Agonist activity at turkey P2Y1 receptor expressed in human 1321N1 cells assessed as increase in intracellular calcium concentration by dual-excitation spectrofluorimetric analysis; format: functional, cell-based
P2Y purinoceptor 1 (Meleagris gallopavo), sequence (P49652 whole entry): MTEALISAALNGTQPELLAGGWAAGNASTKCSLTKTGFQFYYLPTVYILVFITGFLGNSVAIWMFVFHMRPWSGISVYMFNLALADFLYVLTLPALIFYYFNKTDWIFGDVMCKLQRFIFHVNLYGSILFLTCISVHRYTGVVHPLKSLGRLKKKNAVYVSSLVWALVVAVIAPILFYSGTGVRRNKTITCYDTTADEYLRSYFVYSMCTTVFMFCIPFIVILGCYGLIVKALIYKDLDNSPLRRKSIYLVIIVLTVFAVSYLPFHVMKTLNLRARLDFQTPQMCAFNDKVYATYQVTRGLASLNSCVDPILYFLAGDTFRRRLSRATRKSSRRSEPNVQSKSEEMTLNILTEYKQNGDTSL

Row | Compound | Activity [1] [%] | Activity [2] [%] | Activity [3] | Activity [4] | Activity [5]
1 | CSc1nc(N)c2ncn([C@@H]3O[C@H](COP(=O)(O)OP(=O)(O)CP(=O)(O)O)[C@@H](O)[C@H]3O)c2n1 | 7 | 10 | inactive | inactive | 
2 | BP(=O)(OC[C@H]1O[C@@H](n2cnc3c(N)ncnc32)[C@H](O)[C@@H]1O)OP(=O)(O)CP(=O)(O)O (stereo partly drawn) | 2 | 0 | inactive | inactive | inactive
3 | BP(=O)(OC[C@H]1O[C@@H](n2cnc3c(N)nc(SC)nc32)[C@H](O)[C@@H]1O)OP(=O)(O)CP(=O)(O)O (single isomer, unassigned; diastereomer A) | 4 | 9.9 | inactive | inactive | inactive
4 | BP(=O)(OC[C@H]1O[C@@H](n2cnc3c(N)nc(SC)nc32)[C@H](O)[C@@H]1O)OP(=O)(O)CP(=O)(O)O (single isomer, unassigned; diastereomer B) | 3 | 0 | inactive | inactive | 
5 | BP(=O)(OC[C@H]1O[C@@H](n2cnc3c(N)ncnc32)[C@H](O)[C@@H]1O)OP(=O)(O)CP(=O)(O)O (single isomer, unassigned; diastereomer B) | < 1 | 3 | inactive | inactive | inactive

Reference: ChEMBL document CHEMBL1137702, “Identification of hydrolytically stable and selective P2Y(1) receptor agonists” (Eur J Med Chem, 2009)
